# Results from ChEMBL document CHEMBL1157503, “Affinity of 3-acyl substituted 4-quinolones at the benzodiazepine site of GABA(A) receptors” (Bioorg Med Chem, 2008).
# Legend:
# [1] = Displacement of [3H]flumazenil from GABAA receptor in rat cortical membrane; assay type: cell membranes
# Summary of the method: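 Rat cortex homogenized in Tris-HCl (30 mM, pH 7.4), washed by repeated centrifugation at 27,000g, incubated 30 min at 37 °C, then stored at −20 °C. About 50 µg protein per 0.55 ml assay in Tris-citrate (50 mM, pH 7.1) was incubated with 1 nM ³H-flumazenil for 40 min at 0–4 °C, then filtered on GF/C. Nonspecific binding was set with 1 µM clonazepam.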
# [2] = Displacement of [3H]flumazenil from human recombinant GABAA alpha-2-beta-2-gamma-2S receptor expressed in HEK293 cells; assay type: cell-based
# Summary of the method: (§1)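 HEK 293 membranes expressing human α1β2γ2s, α2β2γ2s or α3β2γ2s receptors, about 25 µg protein per 0.55 ml assay in Tris-citrate (50 mM, pH 7.1). Incubated with 1 nM ³H-flumazenil (final) for 40 min at 0–4 °C, then GF/C filtration and ice-cold washes. Nonspecific binding was set with 1 µM clonazepam. […] Mean ± SD of three determinations.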
# [3] = Displacement of [3H]flumazenil from human recombinant GABAA alpha-3-beta-2-gamma-2S receptor expressed in HEK293 cells; assay type: cell-based; summary of the method: as §1
# Homo sapiens [4] = species on record: Homo sapiens; test: Selectivity ratio of Ki for human recombinant GABAA alpha-2-beta-2-gamma-2S receptor to Ki for human recombinant GABAA alpha-1-beta-2-gamma-2S receptor
# Summary of the method: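 Displacement of 1 nM [3H]flumazenil from HEK 293 membranes expressing human α2β2γ2s or α1β2γ2s receptors (about 25 µg protein per 0.55 ml), in 50 mM Tris-citrate pH 7.1, 40 min at 0–4 °C. Filtered on glass fibre. Nonspecific binding with 1 µM clonazepam. IC50 from 4–6 concentrations. […] Ratio is Ki α2/Ki α1.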
# Homo sapiens [5] = species on record: Homo sapiens; test: Selectivity ratio of Ki for human recombinant GABAA alpha-3-beta-2-gamma-2S receptor to Ki for human recombinant GABAA alpha-1-beta-2-gamma-2S receptor
# Summary of the method: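 Ratio of the Ki at human α3β2γ2s to the Ki at human α1β2γ2s, both from ³H-flumazenil (1 nM) displacement in HEK 293 membranes (40 min, 0–4 °C, 1 µM clonazepam nonspecific).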
# [6] = target: T1, GABA-A receptor; alpha-1/beta-2/gamma-2 (Homo sapiens, UniProt P14867+P18507+P47870); test: Displacement of [3H]flumazenil from human recombinant GABAA alpha-1-beta-2-gamma-2S receptor expressed in HEK293 cells; assay type: cell-based; summary of the method: as §1
# T1 sequence (P14867 whole entry): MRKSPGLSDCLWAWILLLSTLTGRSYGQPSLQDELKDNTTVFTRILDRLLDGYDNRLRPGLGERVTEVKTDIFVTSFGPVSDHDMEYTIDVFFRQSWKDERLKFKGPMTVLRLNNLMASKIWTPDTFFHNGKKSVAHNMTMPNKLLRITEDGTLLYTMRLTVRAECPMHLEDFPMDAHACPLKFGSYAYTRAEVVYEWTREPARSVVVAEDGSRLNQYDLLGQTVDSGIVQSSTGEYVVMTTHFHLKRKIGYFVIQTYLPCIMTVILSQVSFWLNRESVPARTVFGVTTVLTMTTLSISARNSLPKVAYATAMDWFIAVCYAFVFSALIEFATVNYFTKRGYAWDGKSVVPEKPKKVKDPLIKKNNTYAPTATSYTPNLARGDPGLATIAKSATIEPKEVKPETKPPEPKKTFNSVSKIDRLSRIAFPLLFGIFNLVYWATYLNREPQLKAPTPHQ
# T1 sequence (P47870 whole entry): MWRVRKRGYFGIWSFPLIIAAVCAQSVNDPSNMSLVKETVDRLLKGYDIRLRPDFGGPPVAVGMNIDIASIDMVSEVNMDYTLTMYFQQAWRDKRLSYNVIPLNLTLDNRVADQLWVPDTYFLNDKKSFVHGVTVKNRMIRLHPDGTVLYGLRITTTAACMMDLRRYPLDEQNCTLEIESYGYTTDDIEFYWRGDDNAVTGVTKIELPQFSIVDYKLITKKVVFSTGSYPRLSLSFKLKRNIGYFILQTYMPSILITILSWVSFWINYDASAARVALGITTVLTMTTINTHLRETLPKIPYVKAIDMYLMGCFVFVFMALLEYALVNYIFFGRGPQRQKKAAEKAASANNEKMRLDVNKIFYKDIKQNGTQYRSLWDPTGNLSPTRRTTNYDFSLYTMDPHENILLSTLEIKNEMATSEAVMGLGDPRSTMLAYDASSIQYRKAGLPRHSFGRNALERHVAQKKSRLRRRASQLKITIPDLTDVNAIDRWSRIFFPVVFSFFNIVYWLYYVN
# T1 sequence (P18507 whole entry): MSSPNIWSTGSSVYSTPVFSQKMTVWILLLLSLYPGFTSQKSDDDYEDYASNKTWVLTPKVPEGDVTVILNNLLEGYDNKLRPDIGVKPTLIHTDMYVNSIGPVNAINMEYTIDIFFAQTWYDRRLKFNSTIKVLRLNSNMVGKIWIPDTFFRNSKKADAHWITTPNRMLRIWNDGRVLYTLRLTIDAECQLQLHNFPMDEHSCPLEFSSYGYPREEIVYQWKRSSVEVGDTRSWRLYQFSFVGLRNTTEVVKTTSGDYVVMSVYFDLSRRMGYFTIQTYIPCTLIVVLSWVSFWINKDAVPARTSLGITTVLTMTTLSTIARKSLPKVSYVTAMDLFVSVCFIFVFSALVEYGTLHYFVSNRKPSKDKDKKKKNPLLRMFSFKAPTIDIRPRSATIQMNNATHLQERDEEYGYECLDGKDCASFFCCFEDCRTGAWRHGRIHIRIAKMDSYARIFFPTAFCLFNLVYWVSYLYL
SMILES,Ki [1],Ki [2],Ki [3],Ratio Ki (Homo sapiens [4]),Ratio Ki (Homo sapiens [5]),Ki [6]
CCCCC(=O)c1c[nH]c2ccc(Cc3ccc4ccccc4c3)cc2c1=O,1.3 nM,22 nM,8.8 nM,8,3,2.7 nM
CCCCC(=O)c1c[nH]c2ccc(CCc3ccccc3)cc2c1=O,0.42 nM,1.7 nM,1.1 nM,3,2,0.53 nM
O=C(CC1CCCC1)c1c[nH]c2ccc(Cc3ccccc3)cc2c1=O,1 nM,–,13 nM,–,25,0.51 nM
CCCCC(=O)c1c[nH]c2ccc(Br)cc2c1=O,0.54 nM,–,–,–,–,–
CCCCCC(=O)c1c[nH]c2ccc(CC)cc2c1=O,0.98 nM,–,–,–,–,–
CCCCC(=O)c1c[nH]c2ccc(Cc3cccnc3)cc2c1=O,0.27 nM,–,2.2 nM,–,18,0.12 nM
CCCCC(=O)c1c[nH]c2ccccc2c1=O,2.2 nM,–,9.2 nM,–,9,0.97 nM
CCCCC(=O)c1c[nH]c2ccc(-c3ccccc3)cc2c1=O,28 nM,–,–,–,–,–
CCOC(=O)c1cnc2ccc(CC)cc2c1O,20 nM,–,52 nM,–,9,5.9 nM
CCOC(=O)c1c[nH]c2ccc(Cc3ccccc3)cc2c1=O,1.4 nM,–,7.2 nM,–,27,–
CCc1ccc2[nH]cc(C(=O)CC3CCCCC3)c(=O)c2c1,30 nM,–,–,–,–,–
CCc1ccc2[nH]cc(C(=O)CCC(C)C)c(=O)c2c1,2.5 nM,–,–,–,–,–
CCOC(=O)c1cnc2ccc(Cc3ccccc3)cc2c1O,–,–,–,–,–,0.27 nM
CCCC(=O)c1c[nH]c2ccc(Cc3ccccc3)cc2c1=O,0.22 nM,0.81 nM,1.56 nM,7,13,0.12 nM
CCc1ccc2[nH]cc(C(=O)Cc3ccccc3)c(=O)c2c1,69 nM,–,–,–,–,–
CCc1ccc2[nH]cc(C(=O)CCC(C)(C)C)c(=O)c2c1,19 nM,–,–,–,–,–
CCCCCCC(=O)c1c[nH]c2ccc(CC)cc2c1=O,2.1 nM,–,–,–,–,–
O=C(CC1CCCC1)c1c[nH]c2ccc(Cc3cccnc3)cc2c1=O,1.5 nM,–,23 nM,–,26,0.88 nM
CCc1ccc2[nH]cc(C(=O)CC3CCCC3)c(=O)c2c1,7.9 nM,31 nM,74 nM,6,15,5.1 nM
CCCCC(=O)c1c[nH]c2ccc([N+](=O)[O-])cc2c1=O,0.87 nM,–,–,–,–,–
CCCCC(=O)c1c[nH]c2ccc(CCCc3ccccc3)cc2c1=O,2.5 nM,16 nM,14.3 nM,5,4,3.2 nM
CCCCC(=O)c1c[nH]c2ccc(CC)cc2c1=O,0.9 nM,1.6 nM,2.8 nM,4,7,0.38 nM
CCCCC(=O)c1c[nH]c2ccc(Cc3ccccc3)cc2c1=O,0.17 nM,0.4 nM,0.61 nM,3,5,0.12 nM
CCCCC(=O)c1c[nH]c2ccc(Cc3ccncc3)cc2c1=O,0.53 nM,2.7 nM,2.1 nM,7,5,0.39 nM
CCCCC(=O)c1c[nH]c2ccc(Cc3ccccn3)cc2c1=O,0.23 nM,–,2.2 nM,–,16,0.14 nM
CCc1ccc2[nH]cc(C(=O)CC(C)CC)c(=O)c2c1 (stereo unspecified),18 nM,–,–,–,–,–
